Reference: ChEMBL document CHEMBL5055645 (J Med Chem, 2021)
The source made the active and inactive calls. The rule behind the calls is not given here.

Assays:
[1] = Stability in human serum assessed as compound degradation measured at 2 mg/ml after 24 hrs at 37C by RP-HPLC analysis; type: ADME, cell-free
Procedure, shortened: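 Peptide at 2 mg/mL final in 25% (v/v) pooled human male AB serum, incubated at 37 °C for 24 h. Samples quenched with equal volume acetonitrile on ice for 20 min and centrifuged at 4 °C. Supernatant diluted to 0.1 mg/mL and run on RP-HPLC. Intact peptide estimated from peak area at 215 nm.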

[2] = In vivo stability in C57BL/6J mouse serum assessed as compound degradation measured at 5 mg/kg, iv after 15 mins by LC/MS/MS analysis; type: ADME, organism-based; conditions: 0.25 h
Procedure, shortened: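 Mice (C57BL/6J, 8 weeks old, 20–30 g), 4 male and 4 female per group, given one i.v. dose of 5 mg/kg. Submandibular blood drawn into EDTA tubes at 15 min, 30 min, 1, 2, 4, 8 and 24 h. Plasma protein precipitated with 9:1 acetonitrile/acetic acid on ice, centrifuged, and the supernatant analysed by LC/MS/MS.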

Mus musculus [3] = test: Hyperglycemic effect in C57BL/6J mouse assessed as increase in blood glucose level at 50 microg/kg, iv measured measured after 30 mins by intraperitoneal insulin tolerance test; type: functional, organism-based; conditions: dose 50.0 µg/kg
Procedure, shortened: (§1)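 Female C57BL/6J mice, 8 weeks old, 20–30 g, 5 per group. After a 3 h fast they received insulin 0.75 IU/kg, then a single i.v. dose of peptide (50 or 500 μg/kg) or saline. Blood glucose read by glucometer at 15, 30 and 60 min after injection.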

Mus musculus [4] = test: Hyperglycemic effect in C57BL/6J mouse assessed as increase in blood glucose level at 500 microg/kg, iv measured measured after 30 mins by intraperitoneal insulin tolerance test; type: functional, organism-based; conditions: dose 500.0 µg/kg; procedure, shortened: as §1
Mus musculus [5] = test: Hyperglycemic effect in C57BL/6J mouse assessed as increase in blood glucose level at 50 microg/kg, iv measured measured up to 60 mins by intraperitoneal insulin tolerance test; type: functional, organism-based; conditions: dose 50.0 µg/kg
Procedure, shortened: (§2)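 Wild-type 8-week-old female mice weighing 20–30 g, 7 groups of 5. Mice fasted 3 h, then given insulin (0.75 IU/kg). […] Blood glucose read with a glucometer at 15, 30 and 60 min post-injection.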

Mus musculus [6] = test: Hyperglycemic effect in C57BL/6J mouse assessed as increase in blood glucose level at 500 microg/kg, iv measured measured up to 60 mins by intraperitoneal insulin tolerance test; type: functional, organism-based; conditions: dose 500.0 µg/kg; procedure, shortened: as §2

Row | Sequence | Drug degradation [1] | Stability [2] | Activity (Mus musculus [3]) | Activity (Mus musculus [4]) | Activity (Mus musculus [5]) | Activity (Mus musculus [6])
1 | GLUCAGON [listing 1 of 2 here] | > 85% | Unstable | – | – | – | –
2 | GLUCAGON [listing 2 of 2 here] | – | – | Active | Active | Active | Active
